Laboratory results reported in ChEMBL document CHEMBL5058577, “EUbOPEN Chemogenomics Library 2 (Multiplex)” (2022).

System: HEK-293T
Assay: Multiplex assay against HEK293T
Format: toxicity, cell-based
Conditions: human
Method in brief: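 Hoechst33342, BioTracker Green Microtubule Cytoskeleton Dye, MitoTracker Red and Annexin V Alexa Fluor 680 were added to live cells at seeding, and imaging on a CQ1 microscope at 37°C and 5% CO2 followed compound addition. Gating by CellPathfinder machine learning separated cells into Hoechst high-intensity objects or normal cells, then normal cells into healthy, pyknosed or fragmented nuclei, then pyknosed cells into mitotic or apoptotic. Per cents of healthy-nucleus cells are reported for the tubulin, mitochondrial-mass and membrane-permeability phenotypes.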

[1] = 12 h, 1 µM, compound concentration 1 uM, replicate 1
[2] = 12 h, 1 µM, compound concentration 1 uM, replicate 2
[3] = 12 h, 10 µM, compound concentration 10 uM, replicate 1
[4] = 12 h, 10 µM, compound concentration 10 uM, replicate 2
[5] = 24 h, 1 µM, compound concentration 1 uM, replicate 1
[6] = 24 h, 1 µM, compound concentration 1 uM, replicate 2
[7] = 24 h, 10 µM, compound concentration 10 uM, replicate 1
[8] = 24 h, 10 µM, compound concentration 10 uM, replicate 2
[9] = 48 h, 1 µM, compound concentration 1 uM, replicate 1
[10] = 48 h, 1 µM, compound concentration 1 uM, replicate 2
[11] = 48 h, 10 µM, compound concentration 10 uM, replicate 1
[12] = 48 h, 10 µM, compound concentration 10 uM, replicate 2

SMILES: CC(C)(C)c1ccc(S(=O)(=O)Nc2ccc(Cl)cc2C(=O)c2cc[n+]([O-])cc2)cc1 [VERCIRNON]
- Population Apoptotic (%) [1]: 32%
- Population Fragmented Nuclei (%) [1]: 10%
- Population Healthy Nuclei (%) [1]: 77%
- Population Hoechst High Intensity Objects (%) [1]: 7%
- Population Membrane Permeable-Phenotype (%) [1]: 0%
- Population Mitochondria Different-Phenotype (%) [1]: 33%
- Population Mitotic Cells (%) [1]: 68%
- Population Normal (%) [1]: 92%
- Population Pyknosed Nuclei (%) [1]: 12%
- Population Tubulin-Different-Phenotype (%) [1]: 21%
- Total Cell Count [1]: 428
- Population Apoptotic (%) [2]: 52%
- Population Fragmented Nuclei (%) [2]: 5%
- Population Healthy Nuclei (%) [2]: 84%
- Population Mitochondria Different-Phenotype (%) [2]: 51%
- Population Mitotic Cells (%) [2]: 47%
- Population Pyknosed Nuclei (%) [2]: 10%
- Population Tubulin-Different-Phenotype (%) [2]: 22%
- Total Cell Count [2]: 424
- Population Apoptotic (%) [3]: 30%
- Population Fragmented Nuclei (%) [3]: 6%
- Population Healthy Nuclei (%) [3]: 83%
- Population Hoechst High Intensity Objects (%) [3]: 6%
- Population Membrane Permeable-Phenotype (%) [3]: 0%
- Population Mitochondria Different-Phenotype (%) [3]: 35%
- Population Mitotic Cells (%) [3]: 69%
- Population Normal (%) [3]: 93%
- Population Pyknosed Nuclei (%) [3]: 10%
- Population Tubulin-Different-Phenotype (%) [3]: 37%
- Total Cell Count [3]: 451
- Population Apoptotic (%) [4]: 39%
- Population Fragmented Nuclei (%) [4]: 4%
- Population Healthy Nuclei (%) [4]: 82%
- Population Hoechst High Intensity Objects (%) [4]: 5%
- Population Membrane Permeable-Phenotype (%) [4]: 1%
- Population Mitochondria Different-Phenotype (%) [4]: 51%
- Population Mitotic Cells (%) [4]: 60%
- Population Normal (%) [4]: 94%
- Population Pyknosed Nuclei (%) [4]: 13%
- Population Tubulin-Different-Phenotype (%) [4]: 27%
- Total Cell Count [4]: 344
- Population Apoptotic (%) [5]: 41%
- Population Fragmented Nuclei (%) [5]: 8%
- Population Healthy Nuclei (%) [5]: 81%
- Population Hoechst High Intensity Objects (%) [5]: 6%
- Population Membrane Permeable-Phenotype (%) [5]: 0%
- Population Mitochondria Different-Phenotype (%) [5]: 21%
- Population Mitotic Cells (%) [5]: 58%
- Population Normal (%) [5]: 93%
- Population Pyknosed Nuclei (%) [5]: 9%
- Population Tubulin-Different-Phenotype (%) [5]: 15%
- Total Cell Count [5]: 522
- Population Apoptotic (%) [6]: 28%
- Population Hoechst High Intensity Objects (%) [6]: 5%
- Population Mitochondria Different-Phenotype (%) [6]: 32%
- Population Mitotic Cells (%) [6]: 71%
- Population Normal (%) [6]: 94%
- Population Tubulin-Different-Phenotype (%) [6]: 16%
- Total Cell Count [6]: 521
- Population Apoptotic (%) [7]: 22%
- Population Fragmented Nuclei (%) [7]: 10%
- Population Healthy Nuclei (%) [7]: 77%
- Population Hoechst High Intensity Objects (%) [7]: 3%
- Population Membrane Permeable-Phenotype (%) [7]: 1%
- Population Mitochondria Different-Phenotype (%) [7]: 15%
- Population Mitotic Cells (%) [7]: 77%
- Population Normal (%) [7]: 96%
- Population Pyknosed Nuclei (%) [7]: 12%
- Population Tubulin-Different-Phenotype (%) [7]: 20%
- Total Cell Count [7]: 594
- Population Apoptotic (%) [8]: 28%
- Population Fragmented Nuclei (%) [8]: 7%
- Population Healthy Nuclei (%) [8]: 82%
- Population Hoechst High Intensity Objects (%) [8]: 5%
- Population Membrane Permeable-Phenotype (%) [8]: 0%
- Population Mitochondria Different-Phenotype (%) [8]: 31%
- Population Mitotic Cells (%) [8]: 71%
- Population Normal (%) [8]: 94%
- Population Pyknosed Nuclei (%) [8]: 9%
- Population Tubulin-Different-Phenotype (%) [8]: 23%
- Total Cell Count [8]: 437
- Population Apoptotic (%) [9]: 28%
- Population Fragmented Nuclei (%) [9]: 16%
- Population Healthy Nuclei (%) [9]: 76%
- Population Hoechst High Intensity Objects (%) [9]: 2%
- Population Membrane Permeable-Phenotype (%) [9]: 0%
- Population Mitochondria Different-Phenotype (%) [9]: 16%
- Population Mitotic Cells (%) [9]: 71%
- Population Normal (%) [9]: 97%
- Population Pyknosed Nuclei (%) [9]: 7%
- Population Tubulin-Different-Phenotype (%) [9]: 13%
- Total Cell Count [9]: 834
- Population Apoptotic (%) [10]: 32%
- Population Fragmented Nuclei (%) [10]: 14%
- Population Healthy Nuclei (%) [10]: 81%
- Population Membrane Permeable-Phenotype (%) [10]: 2%
- Population Mitochondria Different-Phenotype (%) [10]: 14%
- Population Mitotic Cells (%) [10]: 67%
- Population Pyknosed Nuclei (%) [10]: 4%
- Population Tubulin-Different-Phenotype (%) [10]: 12%
- Total Cell Count [10]: 877
- Population Apoptotic (%) [11]: 21%
- Population Fragmented Nuclei (%) [11]: 13%
- Population Healthy Nuclei (%) [11]: 81%
- Population Hoechst High Intensity Objects (%) [11]: 3%
- Population Membrane Permeable-Phenotype (%) [11]: 2%
- Population Mitochondria Different-Phenotype (%) [11]: 12%
- Population Mitotic Cells (%) [11]: 78%
- Population Normal (%) [11]: 96%
- Population Pyknosed Nuclei (%) [11]: 5%
- Population Tubulin-Different-Phenotype (%) [11]: 14%
- Total Cell Count [11]: 929
- Population Apoptotic (%) [12]: 25%
- Population Fragmented Nuclei (%) [12]: 12%
- Population Healthy Nuclei (%) [12]: 80%
- Population Hoechst High Intensity Objects (%) [12]: 2%
- Population Membrane Permeable-Phenotype (%) [12]: 1%
- Population Mitochondria Different-Phenotype (%) [12]: 18%
- Population Mitotic Cells (%) [12]: 75%
- Population Normal (%) [12]: 97%
- Population Pyknosed Nuclei (%) [12]: 7%
- Population Tubulin-Different-Phenotype (%) [12]: 15%
- Total Cell Count [12]: 586
